B1: NELF-E aptamer (parent)
chain: CCCAACGACUGCCGAGCGAGAUUACGCUUGAGCGCCCCACUGAGGAUGCCCACGGGCGAUUGGGGCACGG

Variants of: B1
Experiment: HiTS-RAP
Conditions: with NELF-E (Drosophila)
Outline: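 Aptamer DNA templates carrying a T7 promoter and ter site were sequenced on an Illumina GAIIx flowcell, then transcribed in situ by T7 RNA polymerase and halted by GST-Tus (30 minutes, 37°C). Clusters were imaged after 30-minute room-temperature equilibration with NELF-E-mOrange at 0.064 to 1000 nM in HEPES binding buffer, and only the first binding curve was used. Intensities were normalised to sequencing intensity and averaged per sequence. Kd came from weighted Hill fits, keeping fits with variance below 1,000,000.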

| Variant | Kd [nM] |
| --- | --- |
| CCCAACGACUGCCGAGCAAGAGUACGCUUGAGCGCCCCACUGAGGAUGCCCACGGGCGAUUGGGGCACGG [G18A U22G] | 6 |
| CUCAACGACUGCCGAGCGAGAUUACGCUUGAGCGCCCCACUGAGGAUGCCCACGGGCGAUUGGGGCACGG [C2U] | 5.27 |
| CCCAAGGACUGCCGAGCGAGAUUACGCUUGAGCGCCCCACUGAAGAUGCCCACGGGCGAUUGGGGCACGG [C6G G44A] | 61 |
| CCCAACGACUGCCGAGUGGGAUUACGCUUGAGCGCCCCACUGAGGAUGCCCACGGGCGAUUGGGGCACGG [C17U A19G] | 7.29 |
| CCCAGCGACUGCCGAGCGAGAUUACUCUUGAGCGCCCCACUGAGGAUGCCCACGGGCGAUUGGGGCACGG [A5G G26U] | 7.39 |
| CCCAACGACUGCCGAGCGAGAGUACGCUUGAGCGCCCCACUGAGGAUGCCCACGGGCGAUUGGGGCACGG [U22G] | 4.92 |
| CCCAACGUCUGCCGAGCGAGAUUACACUUGAGCGCCCCACUGAGGAUGCCCACGGGCGAUUGGGGCACGG [A8U G26A] | 4.2 |
| CCCAACGACUGCCGAGCGAGAGUACGCUUGAGCGCUCCACUGAGGAUGCCCACGGGCGAUUGGGGCACGG [U22G C36U] | 6.89 |
| CCCAACGACUGCCGAGGGAGAUUACGCUUGGGCGCCCCACUGAGGAUGCCCACGGGCGAUUGGGGCACGG [C17G A31G] | 5.92 |
| CCCGACGACUGCCGUGCGAGAUUACGCUUGAGCGCCCCACUGAGGAUGCCCACGGGCGAUUGGGGCACGG [A4G A15U] | 6.63 |
| CCCAACGACUGCUGAGCGAGAUUACGCUUGAGCGCCCCACGGAGGAUGCCCACGGGCGAUUGGGGCACGG [C13U U41G] | 5.56 |
| CCCAACGACGGCCGAGCGAGAUUACGCUUGAGCGCCCCACUUAGGAUGCCCACGGGCGAUUGGGGCACGG [U10G G42U] | 23.2 |
| CCCAACUACUGCCGAGCGAGAUUACGCUUGAGCGCCCCGCUGAGGAUGCCCACGGGCGAUUGGGGCACGG [G7U A39G] | 11.4 |
| CCCAACGACUGCCGAGCGAGAUUACGCCUGAGCGCCCCACGGAGGAUGCCCACGGGCGAUUGGGGCACGG [U28C U41G] | 11.9 |
| CCCAACGCGUGCCGAGCGAGAUUACGCUUGAGCGCCCCACUGAGGAUGCCCACGGGCGAUUGGGGCACGG [A8C C9G] | 7.53 |
| CCCAACGGCUGCCGAGCGAGAUUACGCUUGAGCGCCCCACUGAGGAUGCCCACGGACGAUUGGGGCACGG [A8G G56A] | 10 |
| CCCAACGACUGCCGAGCGGGAUUACGCUUGAGCGCCCCACUGAGGAUGCCCAUGGGCGAUUGGGGCACGG [A19G C53U] | 4.21 |
| CCCAACGACUGCCGAGCGAGAUUACGCUUGAGCGCCCCACUGAGGAUGCCCACGGGCUAUUGGGGCACGG [G58U] | 9.77 |
| CCCAACGACUGCCGAGCGAGAUUACGCUUGAGCGCCCCACUGAGGAUGCCCACGGGAGAUUGGGGCACGG [C57A] | 13.9 |

| Variant | Kd [nM] |
| --- | --- |
| CCCUUCGACUGCCGAGCGAGAUUACGCUUGAGCGCCCCACUGAGGAUGCCCACGGGCGAUUGGGGCACGG [A4U A5U] | 4.82 |
| CCCAACGACUGCUGAGCGAGAUUACGCUUGAGCGCCCCACUGAGGAUGCCCACGGGCGAUUGGGGCACGG [C13U] | 4.41 |
| CCCAACUACUGCCGAGCGAGAUUACGCUUGAGCGCCCCACAGAGGAUGCCCACGGGCGAUUGGGGCACGG [G7U U41A] | 64.3 |
| CCCGGCGACUGCCGAGCGAGAUUACGCUUGAGCGCCCCACUGAGGAUGCCCACGGGCGAUUGGGGCACGG [A4G A5G] | 5.81 |
| CCCAACGACUUCGGAGCGAGAUUACGCUUGAGCGCCCCACUGAGGAUGCCCACGGGCGAUUGGGGCACGG [G11U C13G] | 5.71 |
| CCCAACGACUUCUGAGCGAGAUUACGCUUGAGCGCCCCACUGAGGAUGCCCACGGGCGAUUGGGGCACGG [G11U C13U] | 6.19 |
| CCCAACGAGUGCCGAGCGAGAUUUCGCUUGAGCGCCCCACUGAGGAUGCCCACGGGCGAUUGGGGCACGG [C9G A24U] | 7.67 |
| CCCAACGACUGGCGAGCGAGAUUACGCUUGAGCGCCCCACUAAGGAUGCCCACGGGCGAUUGGGGCACGG [C12G G42A] | 39.8 |
| CCCAACGACUGCCGAGCGGGAUUACGCUUGAGCGCCCCACUGAGGAUGCCCGCGGGCGAUUGGGGCACGG [A19G A52G] | 5.06 |
| CCCAAGGACUGCCGAGCGAGAUUACGCUUGAGCGCCCCACUGAGGAUGCCCGCGGGCGAUUGGGGCACGG [C6G A52G] | 4.45 |
| CCCUACGACUGCCGAGCGAGAUUACGCUUGAGCGCCCCACUGAGGAUGCUCACGGGCGAUUGGGGCACGG [A4U C50U] | 12.7 |
| CCCAACGACUGACGAGCGAGAUGACGCUUGAGCGCCCCACUGAGGAUGCCCACGGGCGAUUGGGGCACGG [C12A U23G] | 5.88 |
| CCCAACGACUUCCGAGCGAGAUUACGCUUGAGCGCCCCACUGAGGAUGCCCACGGGCGAUUGGAGCACGG [G11U G64A] | 9.29 |
| CCCAUCGACUGCCGAGCGAGAUUACGCUUGAGCGCCACACUGAGGAUGCCCACGGGCGAUUGGGGCACGG [A5U C37A] | 14.8 |
| CCCAACGAGUGCCGAGCGAGGUUACGCUUGAGCGCCCCACUGAGGAUGCCCACGGGCGAUUGGGGCACGG [C9G A21G] | 6.86 |
| CCCAACGACUGCCGAGCGAGAUUACGCUGGAGCGCCCCACUGAGGAUGCCCACGUGCGAUUGGGGCACGG [U29G G55U] | 6.64 |
| CCCGACGACUGCCGAGCGAGAUUACGCUUGAGCGCUCCACUGAGGAUGCCCACGGGCGAUUGGGGCACGG [A4G C36U] | 7.32 |
| CCCAACGACGGCCGAGGGAGAUUACGCUUGAGCGCCCCACUGAGGAUGCCCACGGGCGAUUGGGGCACGG [U10G C17G] | 4.78 |
| CCCAACGACUGCCGAGCGAGAUUACGCUUGAGCGCCCCACUGAGGAUGCCCGCGGGCGAUUGGGGCACGG [A52G] | 4.24 |
